Source: PMC9653265 (Journal of medicinal chemistry, 2022)

Assays:
[1] = test system: 45 receptors, channels, and transporters; assay: PDSP off-target binding screen at 45 receptors, channels and transporters; conditions: at 10 μM
P2X7R = conditions: cited from earlier work
mP2X4R = conditions: cited from earlier work
hP2X1R = molecular target: T1, hP2X1R (Homo sapiens, UniProt P51575); assay: cell-based; conditions: CHO-K1, read-out: hP2X1R % inhib.
T1 sequence (P51575 1-399): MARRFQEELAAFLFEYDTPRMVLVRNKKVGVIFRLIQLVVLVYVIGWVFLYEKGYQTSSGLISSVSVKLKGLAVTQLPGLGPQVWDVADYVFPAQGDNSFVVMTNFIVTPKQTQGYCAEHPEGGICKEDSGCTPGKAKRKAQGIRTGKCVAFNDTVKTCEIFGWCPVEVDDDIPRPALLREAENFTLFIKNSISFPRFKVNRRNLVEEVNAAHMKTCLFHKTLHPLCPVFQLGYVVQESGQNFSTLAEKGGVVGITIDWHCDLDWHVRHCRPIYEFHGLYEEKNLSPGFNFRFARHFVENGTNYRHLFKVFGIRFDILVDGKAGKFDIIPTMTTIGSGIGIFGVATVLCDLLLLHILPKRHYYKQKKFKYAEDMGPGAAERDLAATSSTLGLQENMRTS

[2] = test system: mouse middle cerebral artery occlusion (MCAO) model of ischemic stroke; assay: MCAO ischemic stroke model, cerebral infarct volume; type: in vivo
[3] = test system: mouse middle cerebral artery occlusion (MCAO) model of ischemic stroke; assay: Open-field test after MCAO; type: in vivo; conditions: middle-aged mice after MCAO; vs vehicle; over 4 weeks
How it was run: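 The model used 60 min right MCAO in middle-aged male and female C57BL/6 mice. Test compound or PBS vehicle was infused by osmotic minipump for 3 days. Testing was at baseline and on post-MCAO days 2, 7, 14, 21 and 28. Mice started from a corner of a 16″ acrylic box and explored ~10 min. Total photobeam breaks and center-zone break percentage were recorded. This test preceded rotarod by 1 h. Data are mean ± S.D.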

[4] = test system: mouse middle cerebral artery occlusion (MCAO) model of ischemic stroke; assay: Rotarod test after MCAO; type: in vivo; conditions: middle-aged mice after MCAO; 4–40 rpm, 5 min; over 4 weeks
How it was run: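 Middle-aged male and female C57BL/6 mice underwent 60 min right MCAO. They received test compound or PBS by osmotic minipump for 3 days. Rotarod was done at baseline and on post-MCAO days 2, 7, 14, 21 and 28, 1 h after open-field testing. The rod accelerated 4–40 rpm over 5 min. Each mouse had two trials 30 min apart, and mean latency to fall (s) was used. Data are mean ± S.D.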

[5] = test system: mouse middle cerebral artery occlusion (MCAO) model of ischemic stroke; assay: Novel Object Recognition Task; type: in vivo; conditions: middle-aged mice, 4 weeks after MCAO; dose of 3 mg/kg; p < 0.05 vs Veh
[6] = test system: primary human monocyte-derived macrophages; assay: Calcium influx assay on human monocyte-derived macrophages; type: cell-based; conditions: ATP 50 μM, 15 min pretreatment
How it was run: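 Monocytes came from fresh whole blood of healthy donors. They were matured 5–7 days in RPMI with GM-CSF (5 ng/mL), then seeded at 10^4 cells/dish for ≥24 h. Cells were loaded with Calbryte 590 AM for 60 min in HBSS/HEPES and washed. They were pretreated 15 min with test compound (0, 0.1, 0.3, 0.6, 1, 3 μM), then stimulated with ATP 50 μM. Confocal images were taken every 6 s for up to 4 min, and peak Ca2+ amplitude was quantified.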

[7] = test system: mouse middle cerebral artery occlusion (MCAO) model of ischemic stroke; conditions: mice, 1 mg/kg/day × 3 days, administered 4 h after onset of stroke; cited from earlier work
[8] = young adult male mice (8–12 weeks), doses of 1.5 and 3.0 mg/kg/day × 3 days continuous infusion (Alzet minipump), 3 days after stroke, vs Veh
[9] = young adult male mice, 5 mg/kg/day × 3 days continuous infusion, 3 days after stroke, vs Veh

## CCN(CC)CC.O=C1CC(=O)N(c2cccc(-c3noc(=S)[nH]3)c2)c2cc(Br)c3ccccc3c2N1 [Compound 21d, 7-Bromo-5-(3-(5-thioxo-4,5-dihydro-1,2,4-oxadiazol-3-yl)-phenyl)-1,5-dihydro-2H-naphtho[1,2-b][1,4]diazepine-2,4(3H)-dione]
[1]
  off-target binding at 45 receptors, channels, and transporters: no significant interactions

## O=C1CC(=O)N(c2cccc(-c3noc(=S)[n-]3)c2)c2ccc3ccccc3c2N1.[Na+] [Compound 5, 5-(3-(5-Thioxo-4,5-dihydro-1,2,4-oxadiazol-3-yl)phenyl)-1,5-dihydro-2H-naphtho[1,2-b][1,4]diazepine-2,4(3H)-dione]
[1]
  off-target binding at 45 receptors, channels, and transporters: no significant interactions
P2X7R
  activity at the P2X7R: inactive
mP2X4R
  potency in blocking mP2X4R effects in vitro compared with hP2X4R: as potent

## O=C1CC(=O)N(c2cccc(-c3noc(=S)[nH]3)n2)c2ccc3ccccc3c2N1 [Compound 21v, 5-(6-(5-Thioxo-4,5-dihydro-1,2,4-oxadiazol-3-yl)pyridin-2-yl)-1,5-dihydro-2H-naphtho[1,2-b][1,4]diazepine-2,4(3H)-dione]
hP2X1R
  inhibition at 30 µM: ≤ 31%

## CCN(CC)CC.O=C1CC(=O)N(c2ccnc(-c3noc(=S)[nH]3)c2)c2ccc3ccccc3c2N1 [Compound 21u, 5-(2-(5-Thioxo-4,5-dihydro-1,2,4-oxadiazol-3-yl)pyridin-4-yl)-1,5-dihydro-2H-naphtho[1,2-b][1,4]diazepine-2,4(3H)-dione]
[2]; neuroprotective and neuro-rehabilitative properties
  effective dose in murine MCAO ischemic stroke model: 1.5 mg/kg
[2]; [8]
  cortical infarct volume: significantly reduced
  total hemispheric infarct volume: significantly reduced
[3]
  total exploratory behavior (total beam breaks, open-field task): did not show any differences
[4]
  motor coordination and balance (rotarod): did not improve
[5]
  learning and memory function (NORT): significant retention of memory
[6]; HMDM of healthy subjects
  inhibition of ATP-induced increase in calcium influx: dose-dependent (0–3 μM) inhibition
[6]; vs ATP only
  doses giving a significant decrease of the peak Ca2+ amplitude: ≥ 0.6 µM

## Cc1ccc2c3c(ccc2c1)N(c1cccc(-c2noc(=S)[n-]2)c1)C(=O)CC(=O)N3.[Na+] [Compound 22c]
[1]
  off-target binding at 45 receptors, channels, and transporters: no significant interactions
[2]; [9]
  cortical infarct volume: not significant
  striatal infarct volume: not significant
  total hemispheric infarct volume: moderate but significant decrease

## CC(=O)NCc1ccc2ccc3c(c2c1)NC(=O)CC(=O)N3c1cccc(-c2noc(=S)[nH]2)c1 [Compound 21i, N-((2,4-Dioxo-5-(3-(5-thioxo-4,5-dihydro-1,2,4-oxadiazol-3-yl)-phenyl)-2,3,4,5-tetrahydro-1H-naphtho[1,2-b][1,4]diazepin-10-yl)-methyl)acetamide]
hP2X1R
  inhibition at 30 µM: ≤ 31%

## O=C1CN=C(c2cccc(Br)c2)c2oc3ccccc3c2N1 [Compound 3, 5-(3-bromophenyl)-1,3-dihydro-2H-benzofuro[3,2-e][1,4]diazepin-2-one]
[7]
  stroke infarct size: reduced
